In ChEMBL document CHEMBL1154766, “Synthesis and biological evaluation of new podophyllic aldehyde derivatives with cytotoxic and apoptosis-inducing activities” (2010):
Calls of active or inactive are those of the source. The rule behind the calls is not given here.

Experiments:
HT-29 [1] = test: Cytotoxicity against human HT-29 cells after 72 hrs by SRB assay; format: functional; conditions: HT-29, 72 h
Summary of the method: (§1)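 SRB growth assay: 5 × 10³ cells/well in RPMI, attached 18 h drug-free, then compound added in DMSO/H₂O 3:7 for 72 h. Fixed with cold 50% TCA 60 min at 4 °C, stained 0.4% SRB in 1% acetic acid 10 min, bound dye solubilized in Tris, OD 490 nm. GI50 from 100[(T−T0)/(C−T0)] = 50; mean of triplicates.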

MDA-MB-231 = test: Cytotoxicity against human MDA-MB-231 cells after 72 hrs by SRB assay; format: functional; conditions: MDA-MB-231, 72 h; summary of the method: as §1
A549 = test: Cytotoxicity against human A549 cells after 72 hrs by SRB assay; format: functional; conditions: A549, 72 h; summary of the method: as §1
HT-29 [2] = test: Cell cycle arrest in human HT-29 cells assessed as accumulation at S phase at 1 uM after 48 hrs by flow cytometry; format: functional
Summary of the method: (§2)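 HT-29 cells incubated at 1 μM for 24, 48 or 72 h alongside untreated controls. (3-5) × 10⁵ cells fixed overnight in 70% ethanol at 4 °C, PBS-washed three times, then treated 1 h at room temperature with 1 mg/mL RNase A and 20 μg/mL propidium iodide. DNA content read by flow cytometry; apoptosis taken as % cells in sub-G1 peak. Representative of three independent experiments.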

HT-29 [3] = test: Induction of microtubule disruption in human HT-29 cells at 1 uM after 24 hrs; format: cell-based
Summary of the method: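 HT-29 cells on poly-L-lysine coverslips exposed to 1 μM for 24 h, washed in HPEM (pH 6.6), fixed with 4% paraformaldehyde 15 min, permeabilized with 0.5% Triton X-100. Anti-α-tubulin mouse monoclonal (1:150, 1 h) then CY3 anti-mouse IgG (1 h, 4 °C); nuclei DAPI-stained; imaged by confocal microscopy. Representative of at least three experiments.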

HT-29 [4] = test: Cell cycle arrest in human HT-29 cells assessed as accumulation at S phase at 1 uM after 24 hrs by flow cytometry; format: functional; summary of the method: as §2
HT-29 [5] = test: Induction of apoptosis in human HT-29 cells assessed as accumulation at subG1 phase at 1 uM after 24 hrs by flow cytometry; format: functional; summary of the method: as §2
HT-29 [6] = test: Induction of apoptosis in human HT-29 cells assessed as accumulation at subG1 phase at 1 uM after 72 hrs by flow cytometry; format: functional; summary of the method: as §2
HT-29 [7] = test: Cell cycle arrest in human HT-29 cells assessed as accumulation at G2/M phase at 1 uM after 48 hrs by flow cytometry; format: functional; summary of the method: as §2
HT-29 [8] = test: Induction of apoptosis in human HT-29 cells assessed as accumulation at subG1 phase at 1 uM after 48 hrs by flow cytometry; format: functional; summary of the method: as §2
HT-29 [9] = test: Cell cycle arrest in human HT-29 cells assessed as accumulation at G2/M phase at 1 uM after 72 hrs by flow cytometry; format: functional; summary of the method: as §2
HT-29 [10] = test: Cell cycle arrest in human HT-29 cells assessed as accumulation at G0/G1 phase at 1 uM after 72 hrs by flow cytometry; format: functional; summary of the method: as §2
HT-29 [11] = test: Cell cycle arrest in human HT-29 cells assessed as accumulation at S phase at 1 uM after 72 hrs by flow cytometry; format: functional; summary of the method: as §2
HT-29 [12] = test: Cell cycle arrest in human HT-29 cells assessed as accumulation at G0/G1 phase at 1 uM after 48 hrs by flow cytometry; format: functional; summary of the method: as §2
HT-29 [13] = test: Cell cycle arrest in human HT-29 cells assessed as accumulation at G0/G1 phase at 1 uM after 24 hrs by flow cytometry; format: functional; summary of the method: as §2
HT-29 [14] = test: Cell cycle arrest in human HT-29 cells assessed as accumulation at G2/M phase at 1 uM after 24 hrs by flow cytometry; format: functional; summary of the method: as §2

Structure (SMILES)	GI50 (HT-29 [1]) [nM]	GI50 (MDA-MB-231) [nM]	GI50 (A549) [nM]	further results
COc1cc([C@@H]2c3cc4c(cc3[C@H](O)[C@@H](CO)[C@H]2C(=O)N2CCCC2)OCO4)cc(OC)c1OC [PICROPODOPHYLLIC ACID PYRROLIDINYL AMIDE]	7800	7800	6800	
COC(=O)[C@@H]1C(C=O)=Cc2cc3c(cc2[C@H]1c1cc(OC)c(OC)c(OC)c1)OCO3 [PODOPHYLLIC ALDEHYDE]	38	200	61	
COc1cc([C@@H]2c3cc4c(cc3[C@H](O)[C@@H](CO)[C@H]2C(=O)OC/C=C/c2ccccc2)OCO4)cc(OC)c1OC [CINNAMYL PICROPODOPHYLLATE]	150	180	200	
COc1cc([C@@H]2c3cc4c(cc3[C@H](O)[C@H]3COC(=O)[C@H]23)OCO4)cc(OC)c1OC [PODOFILOX]	24		12	
CCNCC1=Cc2cc3c(cc2[C@@H](c2cc(OC)c(OC)c(OC)c2)[C@@H]1C(=O)OC)OCO3	400	2600	700	
CCC/N=C/C1=Cc2cc3c(cc2[C@@H](c2cc(OC)c(OC)c(OC)c2)[C@@H]1C(=O)OCc1cc(OC)c(OC)c(OC)c1)OCO3	4.3	130	5.2	
CCCNCC1=Cc2cc3c(cc2[C@@H](c2cc(OC)c(OC)c(OC)c2)[C@@H]1C(=O)OCc1cc(OC)c(OC)c(OC)c1)OCO3	2000	6400	1900	
CCNC(=O)[C@@H]1C(C=O)=Cc2cc3c(cc2[C@H]1c1cc(OC)c(OC)c(OC)c1)OCO3	8000	7100	4500	Activity (HT-29 [2]): 3%; Activity (HT-29 [3]): inactive; Activity (HT-29 [4]): 9.8%; Activity (HT-29 [5]): 25%; Activity (HT-29 [6]): 93.8%; Activity (HT-29 [7]): 2.3%; Activity (HT-29 [8]): 61.7%; Activity (HT-29 [9]): 0.4%; Activity (HT-29 [10]): 5.3%; Activity (HT-29 [11]): 0.5%; Activity (HT-29 [12]): 33%; Activity (HT-29 [13]): 51.7%; Activity (HT-29 [14]): 13.5%
CCNCC1=Cc2cc3c(cc2[C@@H](c2cc(OC)c(OC)c(OC)c2)[C@@H]1C(=O)N1CCCC1)OCO3	> 20000	> 20000	> 20000	
CCNC(=O)[C@H]1[C@H](c2cc(OC)c(OC)c(OC)c2)c2cc3c(cc2[C@H](O)[C@H]1CO)OCO3	10000	10000	9800	
COc1cc(COC(=O)[C@@H]2C(C=O)=Cc3cc4c(cc3[C@H]2c2cc(OC)c(OC)c(OC)c2)OCO4)cc(OC)c1OC	20	42	34	Activity (HT-29 [2]): 5.1%; Activity (HT-29 [3]): Active; Activity (HT-29 [4]): 1.1%; Activity (HT-29 [5]): 0.5%; Activity (HT-29 [6]): 32.3%; Activity (HT-29 [7]): 79.5%; Activity (HT-29 [8]): 8.6%; Activity (HT-29 [9]): 36.5%; Activity (HT-29 [10]): 18.3%; Activity (HT-29 [11]): 12.9%; Activity (HT-29 [12]): 6.8%; Activity (HT-29 [13]): 0.9%; Activity (HT-29 [14]): 97.5%
CCOC(=O)COC(=O)[C@@H]1C(C=O)=Cc2cc3c(cc2[C@H]1c1cc(OC)c(OC)c(OC)c1)OCO3	28	110	13	Activity (HT-29 [2]): 3.4%; Activity (HT-29 [3]): Active; Activity (HT-29 [4]): 0.9%; Activity (HT-29 [5]): 0.5%; Activity (HT-29 [6]): 30.6%; Activity (HT-29 [7]): 85.6%; Activity (HT-29 [8]): 6.3%; Activity (HT-29 [9]): 33.8%; Activity (HT-29 [10]): 16.4%; Activity (HT-29 [11]): 19.2%; Activity (HT-29 [12]): 4.7%; Activity (HT-29 [13]): 1%; Activity (HT-29 [14]): 97.6%
COc1cc([C@@H]2c3cc4c(cc3[C@H](O)[C@@H](CO)[C@H]2C(=O)OCCCBr)OCO4)cc(OC)c1OC	22	34	> 17000	
C=CCOC(=O)[C@H]1[C@H](c2cc(OC)c(OC)c(OC)c2)c2cc3c(cc2[C@H](O)[C@H]1CO)OCO3 [ALLYL PICROPODOPHYLLATE]	80	110	120	
COC(=O)[C@@H]1C(CNc2ccc(OC)cc2)=Cc2cc3c(cc2[C@H]1c1cc(OC)c(OC)c(OC)c1)OCO3	700	2400	1000	
COc1cc([C@@H]2c3cc4c(cc3C=C(C=O)[C@H]2C(=O)OC/C=C/c2ccccc2)OCO4)cc(OC)c1OC	36	130	32	Activity (HT-29 [2]): 4.2%; Activity (HT-29 [3]): Active; Activity (HT-29 [4]): 1.8%; Activity (HT-29 [5]): 0.4%; Activity (HT-29 [6]): 33.7%; Activity (HT-29 [7]): 85.3%; Activity (HT-29 [8]): 5.2%; Activity (HT-29 [9]): 23.2%; Activity (HT-29 [10]): 21.1%; Activity (HT-29 [11]): 22%; Activity (HT-29 [12]): 5.3%; Activity (HT-29 [13]): 1.4%; Activity (HT-29 [14]): 96.4%

Structure (SMILES)	GI50 (HT-29 [1]) [nM]	GI50 (MDA-MB-231) [nM]	GI50 (A549) [nM]	further results
COc1ccc(NC(=O)[C@@H]2C(C=O)=Cc3cc4c(cc3[C@H]2c2cc(OC)c(OC)c(OC)c2)OCO4)cc1	800	4600	1200	Activity (HT-29 [2]): 1.8%; Activity (HT-29 [3]): inactive; Activity (HT-29 [4]): 13.2%; Activity (HT-29 [5]): 13.6%; Activity (HT-29 [6]): 52.6%; Activity (HT-29 [7]): 2.6%; Activity (HT-29 [8]): 45.2%; Activity (HT-29 [9]): 2.6%; Activity (HT-29 [10]): 36.4%; Activity (HT-29 [11]): 8.4%; Activity (HT-29 [12]): 50.4%; Activity (HT-29 [13]): 48%; Activity (HT-29 [14]): 25.2%
CCOC(=O)COC(=O)[C@H]1[C@H](c2cc(OC)c(OC)c(OC)c2)c2cc3c(cc2[C@H](O)[C@H]1CO)OCO3 [ETHOXYCARBONYLMETHYL PICROPODOPHYLLATE]	180	160	170	
CC/N=C/C1=Cc2cc3c(cc2[C@@H](c2cc(OC)c(OC)c(OC)c2)[C@@H]1C(=O)OC)OCO3	2.2		22	
COC(=O)[C@@H]1C(/C=N/c2ccc(OC)cc2)=Cc2cc3c(cc2[C@H]1c1cc(OC)c(OC)c(OC)c1)OCO3	9.4		94	
COC(=O)[C@@H]1C(CNc2ccc(C)cc2)=Cc2cc3c(cc2[C@H]1c1cc(OC)c(OC)c(OC)c1)OCO3	800	1500	900	
CCCCCCCOC(=O)[C@H]1[C@H](c2cc(OC)c(OC)c(OC)c2)c2cc3c(cc2[C@H](O)[C@H]1CO)OCO3 [HEPTYL PICROPODOPHYLLATE]	160	180	190	
CCOC(=O)[C@@H]1C(C=O)=Cc2cc3c(cc2[C@H]1c1cc(OC)c(OC)c(OC)c1)OCO3	200	540	180	
C=CCOC(=O)[C@@H]1C(C=O)=Cc2cc3c(cc2[C@H]1c1cc(OC)c(OC)c(OC)c1)OCO3	20	150	30	Activity (HT-29 [2]): 3.9%; Activity (HT-29 [3]): Active; Activity (HT-29 [4]): 4.5%; Activity (HT-29 [5]): 0.3%; Activity (HT-29 [6]): 41.6%; Activity (HT-29 [7]): 83.4%; Activity (HT-29 [8]): 1.8%; Activity (HT-29 [9]): 8%; Activity (HT-29 [10]): 33.6%; Activity (HT-29 [11]): 16.8%; Activity (HT-29 [12]): 10.9%; Activity (HT-29 [13]): 3.9%; Activity (HT-29 [14]): 91.3%
COc1cc([C@@H]2c3cc4c(cc3C=C(C=O)[C@H]2C(=O)N2CCCC2)OCO4)cc(OC)c1OC	7300	8200	6600	
COc1ccc(NCC2=Cc3cc4c(cc3[C@@H](c3cc(OC)c(OC)c(OC)c3)[C@@H]2C(=O)N2CCCC2)OCO4)cc1	15000	> 17000	15000	
CCOC(=O)[C@H]1[C@H](c2cc(OC)c(OC)c(OC)c2)c2cc3c(cc2[C@H](O)[C@H]1CO)OCO3 [ETHYL PICROPODOPHYLLATE]	90	90	70	
CCCNCC1=Cc2cc3c(cc2[C@@H](c2cc(OC)c(OC)c(OC)c2)[C@@H]1C(=O)OC)OCO3	1000	5500	1500	
CCCNCC1=Cc2cc3c(cc2[C@@H](c2cc(OC)c(OC)c(OC)c2)[C@@H]1C(=O)OCC)OCO3	270	370	230	
CCC/N=C/C1=Cc2cc3c(cc2[C@@H](c2cc(OC)c(OC)c(OC)c2)[C@@H]1C(=O)OC)OCO3	41	1300	41	
CCC/N=C/C1=Cc2cc3c(cc2[C@@H](c2cc(OC)c(OC)c(OC)c2)[C@@H]1C(=O)OCC)OCO3	390	1200	230	
